Experimental data: ChEMBL document CHEMBL1147008, “Design, synthesis, and biological activities of madindoline analogues” (2006)

Each molecule was assayed on 7TDI (assay: Inhibition of IL6-dependent growth of 7TDI cells at 10 uM relative to madindoline A).
Assay type: functional, Mus musculus
Method in brief: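 IL-6-dependent 7TDI cell line; growth inhibition measured with each analogue present at 10 μM. Values expressed against the natural compound.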

`CC1=C(C)C(=O)C(C)(CN2c3ccccc3[C@]3(O)CCO[C@H]23)C1=O` and `CCC1=C(C)C(=O)[C@](C)(CN2c3ccccc3[C@]3(O)CCO[C@H]23)C1=O` are the same in Activity: 0 for the first, 0 for the second.

Compared with `CCCCCCCCCC1=C(C)C(=O)[C@](C)(CN2c3ccccc3[C@]3(O)CCO[C@H]23)C1=O`, `CCCCCCCCCCCC1=C(C)C(=O)[C@](C)(CN2c3ccccc3[C@]3(O)CCO[C@H]23)C1=O` is lower in Activity: 3.9 for the first, 3.4 for the second.

Compared with `CC1=C(Cc2ccccc2)C(=O)[C@@](C)(CN2c3ccccc3[C@]3(O)CCO[C@H]23)C1=O`, `CCCCC1=C(C)C(=O)[C@@](C)(CN2c3ccccc3[C@@]3(O)CCO[C@@H]23)C1=O` is lower in Activity: 0.9 for the first, 0 for the second.

Compared with `CCCCC1=C(C)C(=O)[C@@](C)(CN2c3ccccc3[C@]3(OC(=O)c4ccccc4)CCO[C@H]23)C1=O`, `CCCCC1=C(C)C(=O)[C@@](C)(CN2c3ccccc3[C@]3(OC(C)=O)CCO[C@H]23)C1=O` is lower in Activity: 2.6 for the first, 1.2 for the second.

Compared with `CCCCCC(=O)O[C@@]12CCO[C@@H]1N(C[C@]1(C)C(=O)C(C)=C(CCCC)C1=O)c1ccccc12`, `CCCCCCCCCC(=O)O[C@@]12CCO[C@@H]1N(C[C@]1(C)C(=O)C(C)=C(CCCC)C1=O)c1ccccc12` is lower in Activity: 2.6 for the first, 0 for the second.

Going from `CC1=C(C)C(=O)CC1=O` to `CCCCC1=C(C)C(=O)[C@@](C)(CN2c3ccccc3[C@]3(O)CCO[C@H]23)C1=O`, the Activity rises from 0 to 1.

Compared with `O[C@@]12CCO[C@@H]1Nc1ccccc12`, `CCCCCCCC1=C(C)C(=O)[C@](C)(CN2c3ccccc3[C@]3(O)CCO[C@H]23)C1=O` is higher in Activity: 0 for the first, 3.2 for the second.

First: CCCCC1=C(C)C(=O)[C@@](C)(CN2c3ccc(Cl)cc3[C@]3(O)CCO[C@H]23)C1=O
Second: CCCCC1=C(C)C(=O)[C@@](C)(CN2c3ccc(Br)cc3[C@]3(O)CCO[C@H]23)C1=O
The Activity of the first is lower: 0.8 for the first, 2.8 for the second.

Going from `CCCCCCCCCCCCCCCCCCCCCC1=C(C)C(=O)[C@](C)(CN2c3ccccc3[C@]3(O)CCO[C@H]23)C1=O` to `CCCCC1=C(C)C(=O)[C@@](C)(CN2c3ccc(I)cc3[C@]3(O)CCO[C@H]23)C1=O`, the Activity rises from 0 to 2.8.

With `CCCCC1=C(C)C(=O)[C@@](C)(Cn2cc(CCO)c3ccccc32)C1=O` the Activity was 0.9.
